Data from ChEMBL document CHEMBL1139342, “Antibacterial 5'-O-(N-dipeptidyl)-sulfamoyladenosines” (2009).
Where a SMILES comes first, the peptide text is derived from it. The star is where a group is joined. AspNHSO2(5'-O-Ado) = Nc1ncnc2c1ncn2[C@@H]1O[C@H](COS(=O)(=O)NC(=O)[C@H](CC(=O)O)N*)[C@@H](O)[C@H]1O

How the values were obtained:
Assay type in all cases: functional
Escherichia coli [1] = assay: Antibacterial activity against wild type Escherichia coli at 30 nmol after 16 to 20 hrs
Procedure, shortened: (§1)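 Agar overlay diffusion assay: soft Mueller–Hinton agar (0.75% agar) seeded with bacteria poured over Mueller–Hinton agar (1.5% agar). Once set, 5 µL drops of compound in milliQ water were applied (30 nmol per drop, or 1.2 nmol for the reference compound) and allowed to dry. Plates were incubated at 37 °C for 16–20 h. Inhibition zone area was read in mm², triplicate per compound–dose.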

Staphylococcus aureus [2] = assay: Antibacterial activity against Staphylococcus aureus ATCC 25923 at 30 nmol after 16 to 20 hrs; procedure, shortened: as §1
Enterococcus faecalis [3] = assay: Antibacterial activity against Enterococcus faecalis ATCC 29212 at 30 nmol after 16 to 20 hrs; procedure, shortened: as §1
Escherichia coli [4] = assay: Antibacterial activity against Escherichia coli delta ABN mutant lacking peptidase A, B, N at 30 nmol after 16 to 20 hrs
Procedure, shortened: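 Agar diffusion test. A soft Mueller–Hinton agar lawn (0.75% agar) seeded with bacteria was poured over Mueller–Hinton agar (1.5% agar). Once the agar set, 5 µL drops of compound in milliQ water (30 nmol per drop) were applied and left to dry. Plates were incubated at 37 °C for 16–20 h. Inhibition zone area was recorded in mm² as mean ± SD of triplicates.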

Enterococcus faecalis [5] = assay: Antibacterial activity against Enterococcus faecalis ATCC 29212 at 1.2 nmol after 16 to 20 hrs; procedure, shortened: as §1
Escherichia coli [6] = assay: Antibacterial activity against wild type Escherichia coli at 1.2 nmol after 16 to 20 hrs; procedure, shortened: as §1
Staphylococcus aureus [7] = assay: Antibacterial activity against Staphylococcus aureus ATCC 25923 at 1.2 nmol after 16 to 20 hrs; procedure, shortened: as §1

Compound	inhibition zone (IZ) (Escherichia coli [1]) [mm2]	inhibition zone (IZ) (Staphylococcus aureus [2]) [mm2]	inhibition zone (IZ) (Enterococcus faecalis [3]) [mm2]	inhibition zone (IZ) (Escherichia coli [4]) [mm2]	inhibition zone (IZ) (Enterococcus faecalis [5]) [mm2]	inhibition zone (IZ) (Escherichia coli [6]) [mm2]	inhibition zone (IZ) (Staphylococcus aureus [7]) [mm2]
CSCC[C@H](N)C(=O)N[C@@H](Cc1c[nH]c2ccccc12)C(=O)NS(=O)(=O)OC[C@H]1O[C@@H](n2cnc3c(N)ncnc32)[C@H](O)[C@@H]1O	0	0	0				
C[C@H](N)C(=O)N[C@@H](Cc1c[nH]c2ccccc12)C(=O)NS(=O)(=O)OC[C@H]1O[C@@H](n2cnc3c(N)ncnc32)[C@H](O)[C@@H]1O	0	0	0				
Nc1ncnc2c1ncn2[C@@H]1O[C@H](COS(=O)(=O)NC(=O)[C@H](Cc2c[nH]c3ccccc23)NC(=O)[C@@H]2CCCN2)[C@@H](O)[C@H]1O	0	0	0				
CC(C)C[C@H](NC(=O)[C@H](C)N)C(=O)NS(=O)(=O)OC[C@H]1O[C@@H](n2cnc3c(N)ncnc32)[C@H](O)[C@@H]1O	0	0	24.2				
Nc1ncnc2c1ncn2[C@@H]1O[C@H](COS(=O)(=O)NC(=O)[C@@H](N)CC(=O)O)[C@@H](O)[C@H]1O	26.8	0	21.3	28.3			
CSCC[C@H](NC(=O)[C@H](C)N)C(=O)NS(=O)(=O)OC[C@H]1O[C@@H](n2cnc3c(N)ncnc32)[C@H](O)[C@@H]1O	0	0	0				
CSCC[C@H](N)C(=O)NS(=O)(=O)OC[C@H]1O[C@@H](n2cnc3c(N)ncnc32)[C@H](O)[C@@H]1O	26.8	18.7	0	40.4			
Nc1ncnc2c1ncn2[C@@H]1O[C@H](COS(=O)(=O)NC(=O)[C@@H](N)Cc2c[nH]c3ccccc23)[C@@H](O)[C@H]1O	0	0	0				
CSCC[C@H](N)C(=O)N[C@@H](C)C(=O)NS(=O)(=O)OC[C@H]1O[C@@H](n2cnc3c(N)ncnc32)[C@H](O)[C@@H]1O	26.8	59	76.1	0			
CSCC[C@H](N)C(=O)N[C@@H](CC(C)C)C(=O)NS(=O)(=O)OC[C@H]1O[C@@H](n2cnc3c(N)ncnc32)[C@H](O)[C@@H]1O	0	0	33.3				
CC(C)C[C@H](NC(=O)[C@@H](N)CCCCN)C(=O)NS(=O)(=O)OC[C@H]1O[C@@H](n2cnc3c(N)ncnc32)[C@H](O)[C@@H]1O	0	0	0				
CSCC[C@H](NC(=O)[C@@H]1CCCN1)C(=O)NS(=O)(=O)OC[C@H]1O[C@@H](n2cnc3c(N)ncnc32)[C@H](O)[C@@H]1O	0	0	0				
C[C@H](N)C(=O)N[C@@H](C)C(=O)NS(=O)(=O)OC[C@H]1O[C@@H](n2cnc3c(N)ncnc32)[C@H](O)[C@@H]1O	25.3	0	56.9	0			
CSCC[C@H](NC(=O)[C@@H](N)CCSC)C(=O)NS(=O)(=O)OC[C@H]1O[C@@H](n2cnc3c(N)ncnc32)[C@H](O)[C@@H]1O	0	0	83.9				
Nc1ncnc2c1ncn2[C@@H]1O[C@H](COS(=O)(=O)NC(=O)[C@H](Cc2ccccc2)NC(=O)[C@@H](N)Cc2ccccc2)[C@@H](O)[C@H]1O	18.4	0	26.8	19.6			
NCCCC[C@H](N)C(=O)N[C@@H](Cc1c[nH]c2ccccc12)C(=O)NS(=O)(=O)OC[C@H]1O[C@@H](n2cnc3c(N)ncnc32)[C@H](O)[C@@H]1O	0	0	0				
CC(C)C[C@H](NC(=O)[C@@H](N)CCC(=O)O)C(=O)NS(=O)(=O)OC[C@H]1O[C@@H](n2cnc3c(N)ncnc32)[C@H](O)[C@@H]1O	0	0	0				
CSCC[C@H](N)C(=O)N[C@@H](CC(=O)O)C(=O)NS(=O)(=O)OC[C@H]1O[C@@H](n2cnc3c(N)ncnc32)[C@H](O)[C@@H]1O	12.6	0	63.7	31.5			
CC(C)C[C@H](NC(=O)[C@@H]1CCCN1)C(=O)NS(=O)(=O)OC[C@H]1O[C@@H](n2cnc3c(N)ncnc32)[C@H](O)[C@@H]1O	0	0	0				
C[C@H](NC(=O)[C@@H]1CCCN1)C(=O)NS(=O)(=O)OC[C@H]1O[C@@H](n2cnc3c(N)ncnc32)[C@H](O)[C@@H]1O	18.4	0	0	0			
CSCC[C@H](N)C(=O)N[C@@H](CCCNC(=N)N)C(=O)N[C@H](C(=O)NCC(=O)N[C@@H](CC(N)=O)C(=O)N[C@@H](C)C(=O)N[C@@H](CC(=O)O)C(=O)NS(=O)(=O)OC[C@H]1O[C@@H](n2cnc3c(N)ncnc32)[C@H](O)[C@@H]1O)[C@@H](C)O (H-MRTGNA-{AspNHSO2(5'-O-Ado)})					0	46.7	0
C[C@H](N)C(=O)NS(=O)(=O)OC[C@H]1O[C@@H](n2cnc3c(N)ncnc32)[C@H](O)[C@@H]1O [ALASA]	46.3	35	44.7	42.3			
CC(C)C[C@H](N)C(=O)NS(=O)(=O)OC[C@H]1O[C@@H](n2cnc3c(N)ncnc32)[C@H](O)[C@@H]1O [LEUSA]	25.4	0	26.9	66			
C/C(=C\C(=O)OCCCCCCCCC(=O)O)C[C@@H]1OC[C@H](C[C@@H]2O[C@H]2[C@@H](C)[C@H](C)O)[C@@H](O)[C@H]1O [MUPIROCIN]	38.5	>490.93	89.4	52.7			
Nc1ncnc2c1ncn2[C@@H]1O[C@H](COS(=O)(=O)NC(=O)[C@@H](N)Cc2ccccc2)[C@@H](O)[C@H]1O [PHESA]	38.5	0	40.4	52.7			
